Measurements reported in ChEMBL document CHEMBL4811225 (J Med Chem, 2021).
Where a SMILES comes first, the peptide text is derived from it. Bridges are numbered along the chain shown (N, C = ends).

Tests used:
[1] = target: Nicotinic acetylcholine receptor alpha-1/beta-1/delta/epsilon (Homo sapiens, UniProt P02708+P11230+Q04844+Q07001); assay: Inhibition of human alpha1beta1deltaepsilon nAChR expressed in Xenopus laevis oocytes assessed as inhibition of acetylcholine-induced current response by two-electrode voltage-clamp method; format: cell-based, Oocyte
Outline: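 Stage IV–V X. laevis oocytes nucleus-injected with equal ratios of human α1, β1, δ, ε cDNAs; TEVC 1–5 days after injection. ACh 100 μM, 1 s every 60 s.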

[2] = target: Neuronal acetylcholine receptor; alpha3/beta2 (Homo sapiens, UniProt P17787+P32297); assay: Inhibition of human alpha3beta2 nAChR expressed in Xenopus laevis oocytes assessed as inhibition of acetylcholine-induced current response by two-electrode voltage-clamp method; format: cell-based, Oocyte
Outline: (§1)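 Two-electrode voltage clamp of stage IV–V oocytes 1–5 days after equal-ratio cRNA injection; ACh 100 μM (β2-containing subtypes, α9α10), 1 s every 60 s in frog saline. Peptide perfused up to 1 μM, responses normalized to mean of three control responses; above 1 μM, 5 min static bath. IC50 with 95% CI; n = oocytes.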

[3] = target: Neuronal acetylcholine receptor; alpha3/beta2 (Rattus norvegicus, UniProt P04757+P12390); format: cell-based, Oocyte
[4] = target: Neuronal acetylcholine receptor; alpha3/beta4 (Rattus norvegicus, UniProt P04757+P12392); format: cell-based, Oocyte
[5] = target: Neuronal acetylcholine receptor; alpha4/beta2 (Homo sapiens, UniProt P17787+P43681); assay: Inhibition of human alpha4beta2 nAChR expressed in Xenopus laevis oocytes assessed as inhibition of acetylcholine-induced current response by two-electrode voltage-clamp method; format: cell-based, Oocyte; outline: as §1
Rattus norvegicus [6] = species: Rattus norvegicus; assay: Selectivity ratio of IC50 for rat alpha3beta2 nAChR to IC50 for rat alpha6/alpha3beta4 nAChR
Outline: (§2)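 Ratio of each subtype's IC50, from TEVC inhibition of ACh-evoked currents in X. laevis oocytes, to the IC50 at the same species' α6/α3β4 nAChR; IC50 values with 95% CI, n = number of oocytes.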

Homo sapiens = species: Homo sapiens; assay: Selectivity ratio of IC50 for human alpha4beta4 nAChR to IC50 for human alpha6/alpha3beta4 nAChR; outline: as §2
Rattus norvegicus [7] = species: Rattus norvegicus; assay: Selectivity ratio of IC50 for rat alpha4beta4 nAChR to IC50 for rat alpha6/alpha3beta4 nAChR; outline: as §2
[8] = target: Neuronal acetylcholine receptor subunit alpha-7 (Homo sapiens, UniProt P36544); assay: Inhibition of human alpha7 nAChR expressed in Xenopus laevis oocytes assessed as inhibition of acetylcholine-induced current response at 10 uM by two-electrode voltage-clamp method relative to control; format: cell-based; conditions: Oocyte
Outline: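 Stage IV–V X. laevis oocytes expressing equal-ratio cRNAs of α2β4, α3β4, α4β4 or α7 subunits; TEVC 1–5 days after injection. ACh 300 μM, 1 s at 60 s intervals. 10 μM peptide as 5 min static bath, normalized to ACh response after 5 min bath of control saline; mean ± SD, n = 4.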

[9] = target: Neuronal acetylcholine receptor; alpha3/beta2 (Rattus norvegicus) (UniProt P04757+P12390); assay: Inhibition of rat alpha3beta2 nAChR expressed in Xenopus laevis oocytes assessed as inhibition of acetylcholine-induced current response at 10 uM by two-electrode voltage-clamp method relative to control; format: cell-based; conditions: Oocyte
Outline: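 Oocytes (stage IV–V) injected with equal-ratio cRNAs of cloned subunits; TEVC 1–5 days post-injection. ACh 100 μM for β2-containing and α9α10 subtypes, 1 s pulses every 60 s. Peptide 10 μM in 5 min static bath; response normalized to ACh response after 5 min control-saline bath; mean ± SD, n = 4.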

Chain of Neuronal acetylcholine receptor; alpha3/beta4 (P04757 whole entry): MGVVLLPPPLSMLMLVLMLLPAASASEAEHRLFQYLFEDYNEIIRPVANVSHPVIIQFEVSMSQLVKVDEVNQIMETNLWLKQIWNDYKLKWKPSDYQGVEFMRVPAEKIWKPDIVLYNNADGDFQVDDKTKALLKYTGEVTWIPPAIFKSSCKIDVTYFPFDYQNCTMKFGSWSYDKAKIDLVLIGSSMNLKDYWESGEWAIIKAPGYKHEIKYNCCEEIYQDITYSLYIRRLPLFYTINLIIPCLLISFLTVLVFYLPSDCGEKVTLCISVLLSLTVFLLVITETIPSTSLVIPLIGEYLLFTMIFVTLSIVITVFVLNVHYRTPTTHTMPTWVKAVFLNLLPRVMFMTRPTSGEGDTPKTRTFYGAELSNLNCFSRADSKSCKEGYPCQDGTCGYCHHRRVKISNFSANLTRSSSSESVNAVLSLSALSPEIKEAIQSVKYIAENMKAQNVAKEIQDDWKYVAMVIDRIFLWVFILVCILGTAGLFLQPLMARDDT
Chain of Neuronal acetylcholine receptor; alpha3/beta4 (P12392 whole entry): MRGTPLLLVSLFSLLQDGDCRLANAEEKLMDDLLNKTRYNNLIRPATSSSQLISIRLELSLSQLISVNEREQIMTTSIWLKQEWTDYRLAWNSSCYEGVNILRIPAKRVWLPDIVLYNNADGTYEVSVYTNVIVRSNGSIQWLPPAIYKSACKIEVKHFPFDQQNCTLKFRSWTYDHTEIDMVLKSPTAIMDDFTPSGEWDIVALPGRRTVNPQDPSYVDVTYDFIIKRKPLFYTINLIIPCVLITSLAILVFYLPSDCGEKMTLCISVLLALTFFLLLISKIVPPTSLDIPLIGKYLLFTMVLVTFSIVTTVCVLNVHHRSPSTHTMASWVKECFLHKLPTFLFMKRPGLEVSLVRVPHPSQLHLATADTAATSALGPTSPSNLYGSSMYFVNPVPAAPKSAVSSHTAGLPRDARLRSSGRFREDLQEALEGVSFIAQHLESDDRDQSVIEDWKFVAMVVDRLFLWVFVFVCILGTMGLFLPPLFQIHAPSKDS
Chain of Neuronal acetylcholine receptor; alpha3/beta2 (Rattus norvegicus, UniProt P04757+P12390) (P04757 whole entry): as the sequence (P04757 whole entry) above
Chain of Neuronal acetylcholine receptor; alpha3/beta2 (Rattus norvegicus, UniProt P04757+P12390) (P12390 whole entry): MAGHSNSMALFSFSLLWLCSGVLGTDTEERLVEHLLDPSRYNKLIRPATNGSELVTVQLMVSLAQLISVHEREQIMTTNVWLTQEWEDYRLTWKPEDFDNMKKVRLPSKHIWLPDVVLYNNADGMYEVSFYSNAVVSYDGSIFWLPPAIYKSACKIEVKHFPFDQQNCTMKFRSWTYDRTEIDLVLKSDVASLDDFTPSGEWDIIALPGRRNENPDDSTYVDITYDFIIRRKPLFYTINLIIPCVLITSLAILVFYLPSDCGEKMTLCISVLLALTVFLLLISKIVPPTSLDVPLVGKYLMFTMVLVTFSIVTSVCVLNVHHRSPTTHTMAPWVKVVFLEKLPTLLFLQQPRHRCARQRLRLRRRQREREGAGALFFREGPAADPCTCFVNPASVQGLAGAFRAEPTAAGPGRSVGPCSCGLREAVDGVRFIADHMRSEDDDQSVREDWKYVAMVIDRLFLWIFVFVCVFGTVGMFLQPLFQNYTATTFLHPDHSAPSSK
Chain of Neuronal acetylcholine receptor; alpha4/beta2 (P17787 whole entry): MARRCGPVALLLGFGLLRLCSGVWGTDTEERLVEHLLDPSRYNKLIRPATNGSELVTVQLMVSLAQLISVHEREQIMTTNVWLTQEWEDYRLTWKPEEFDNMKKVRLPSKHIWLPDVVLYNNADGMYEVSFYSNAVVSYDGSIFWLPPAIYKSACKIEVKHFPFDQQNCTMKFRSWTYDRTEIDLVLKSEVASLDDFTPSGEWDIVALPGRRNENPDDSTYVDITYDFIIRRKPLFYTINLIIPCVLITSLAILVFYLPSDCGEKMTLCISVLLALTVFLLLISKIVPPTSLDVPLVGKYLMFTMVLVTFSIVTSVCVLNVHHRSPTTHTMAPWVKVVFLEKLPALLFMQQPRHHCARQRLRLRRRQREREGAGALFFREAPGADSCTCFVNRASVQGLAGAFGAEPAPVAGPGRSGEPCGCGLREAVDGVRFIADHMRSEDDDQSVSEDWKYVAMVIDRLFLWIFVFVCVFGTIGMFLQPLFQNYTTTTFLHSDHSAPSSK
Chain of Neuronal acetylcholine receptor; alpha4/beta2 (P43681 whole entry): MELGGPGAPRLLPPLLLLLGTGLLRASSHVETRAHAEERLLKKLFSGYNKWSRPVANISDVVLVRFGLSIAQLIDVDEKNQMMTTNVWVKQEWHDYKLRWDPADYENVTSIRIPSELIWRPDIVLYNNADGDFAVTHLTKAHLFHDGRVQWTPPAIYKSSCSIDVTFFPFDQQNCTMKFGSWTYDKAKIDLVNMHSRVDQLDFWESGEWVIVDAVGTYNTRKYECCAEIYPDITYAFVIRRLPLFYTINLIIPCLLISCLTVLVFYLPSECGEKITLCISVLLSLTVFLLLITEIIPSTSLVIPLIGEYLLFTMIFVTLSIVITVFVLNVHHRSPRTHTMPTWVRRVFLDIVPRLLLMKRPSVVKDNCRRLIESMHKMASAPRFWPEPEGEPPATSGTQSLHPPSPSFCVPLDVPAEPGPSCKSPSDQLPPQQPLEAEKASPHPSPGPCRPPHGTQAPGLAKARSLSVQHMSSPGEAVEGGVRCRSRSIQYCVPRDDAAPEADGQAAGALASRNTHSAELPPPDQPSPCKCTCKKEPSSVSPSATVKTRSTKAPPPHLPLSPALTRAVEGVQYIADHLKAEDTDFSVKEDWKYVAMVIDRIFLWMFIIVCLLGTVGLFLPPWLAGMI
Chain of Neuronal acetylcholine receptor; alpha3/beta2 (Homo sapiens, UniProt P17787+P32297) (P17787 whole entry, the tested form may be a part): as the sequence (P17787 whole entry) above
Chain of Neuronal acetylcholine receptor; alpha3/beta2 (Homo sapiens, UniProt P17787+P32297) (P32297 whole entry, the tested form may be a part): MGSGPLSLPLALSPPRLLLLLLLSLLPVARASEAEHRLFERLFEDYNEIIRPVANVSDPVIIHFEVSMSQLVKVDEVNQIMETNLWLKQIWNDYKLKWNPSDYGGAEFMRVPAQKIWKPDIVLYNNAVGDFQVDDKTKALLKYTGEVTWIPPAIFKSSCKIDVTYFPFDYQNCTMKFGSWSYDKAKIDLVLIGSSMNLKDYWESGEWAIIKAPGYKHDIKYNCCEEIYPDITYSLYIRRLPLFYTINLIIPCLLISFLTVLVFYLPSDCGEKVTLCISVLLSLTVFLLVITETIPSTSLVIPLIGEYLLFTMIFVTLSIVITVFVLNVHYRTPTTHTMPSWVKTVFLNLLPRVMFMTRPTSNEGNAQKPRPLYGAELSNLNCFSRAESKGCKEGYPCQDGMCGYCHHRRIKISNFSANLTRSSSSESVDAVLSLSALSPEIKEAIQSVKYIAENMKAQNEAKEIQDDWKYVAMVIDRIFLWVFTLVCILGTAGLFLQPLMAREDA
Chain of Neuronal acetylcholine receptor subunit alpha-7 (P36544 whole entry): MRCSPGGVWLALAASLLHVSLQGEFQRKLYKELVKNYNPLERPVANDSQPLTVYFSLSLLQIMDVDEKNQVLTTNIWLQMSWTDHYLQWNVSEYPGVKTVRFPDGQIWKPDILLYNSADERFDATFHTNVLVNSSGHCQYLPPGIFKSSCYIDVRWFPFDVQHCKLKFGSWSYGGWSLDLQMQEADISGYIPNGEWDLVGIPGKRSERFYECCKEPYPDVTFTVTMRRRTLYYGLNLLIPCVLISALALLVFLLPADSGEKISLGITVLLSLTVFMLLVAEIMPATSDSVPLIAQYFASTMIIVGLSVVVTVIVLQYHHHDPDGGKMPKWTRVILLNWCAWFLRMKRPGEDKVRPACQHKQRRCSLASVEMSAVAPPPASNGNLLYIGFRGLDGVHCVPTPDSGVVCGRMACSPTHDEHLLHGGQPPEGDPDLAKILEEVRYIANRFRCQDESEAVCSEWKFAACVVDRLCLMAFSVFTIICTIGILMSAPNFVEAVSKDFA

Structure (SMILES): CC[C@H](C)[C@@H]1NC(=O)[C@H](CCC(=O)O)NC(=O)[C@@H]2CCCN2C(=O)[C@H](Cc2cnc[nH]2)NC(=O)[C@H](CC(N)=O)NC(=O)[C@H](C(C)C)NC(=O)[C@H](CC(N)=O)NC(=O)[C@@H]2CSSC[C@H](NC(=O)CN)C(=O)N[C@@H](CSSC[C@@H](C(N)=O)NC1=O)C(=O)N[C@@H](CO)C(=O)N[C@@H](Cc1cnc[nH]1)C(=O)N1CCC[C@H]1C(=O)N[C@@H](C(C)C)C(=O)N2 (H-GCCSHPVCNVNHPEIC-NH2; disulfide 2-8, 3-16)
- IC50 [1]: > 10 µM
- IC50 [2]: > 10 µM
- IC50 [3]: > 10 µM
- IC50 [4]: 230 nM
- IC50 [5]: > 10 µM
- Ratio IC50 (Rattus norvegicus [6]): > 20000
- Ratio IC50 (Homo sapiens): 20100
- Ratio IC50 (Rattus norvegicus [7]): > 20000
- inhibition [8]: 89%
- inhibition [9]: 94%
